Only some compounds are listed: those with a hit (about 2.6% of all), similar ones and a draw of the others.
miR122 inh = blocks miR-122 activity in Huh7 sensor cells. Huh7 miR-122 Renilla luciferase sensor, 48 h; neutral wells = 0, positive control = 100. activation (reporter increase), % at 12.5 µM. 340,000 tested, 0.3% active;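 active = mean replicate activation score at least 90 and every replicate individually at or above 90; inconclusive = only one of the two criteria met; inactive = neither criterion met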;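 note: higher luciferase means less miR-122 activity so hits act as miR-122 inhibitors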
S100A4 inh HTS = S100A4-myosin IIA interaction inhibition | S100A4/TAMRA-MyoIIA peptide fluorescence polarization | 360,000 tested, 0.14% active | P26447 | AID 652163 | inhibition, % at 10.7 µM;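 active = mean inhibition of at least 70% across replicates, with every replicate also reaching that level; inconclusive = mean inhibition reaches 70% but some replicates fall short; inactive = mean inhibition below 70%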
Target sequence (P26447 whole entry, looked up): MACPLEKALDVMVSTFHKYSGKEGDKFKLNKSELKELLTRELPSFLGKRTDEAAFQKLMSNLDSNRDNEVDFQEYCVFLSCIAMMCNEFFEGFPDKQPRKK
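Material: S100A4 monomer (human). Medium: Calcium-containing HEPES buffer, pH 7.2. Probe or stimulus: labelled myosin peptide probe, 5 nM. Compound dosing: one concentration per compound. Timing: polarization read 5 min after assay mix addition, stable 5–60 min. Benchmarks: DMSO as neutral control, TFP as positive control.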
Env fusion inh = HIV envelope-mediated fusion inhibition | HeLa-JRFL Env/CEM21 cell fusion, luciferase | inhibition, % at 12.3 µM | 360,000 tested, 1.1% active | AID 651610;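 active = mean replicate inhibition score of at least 50 and every replicate individually at or above 50; inconclusive = only one of the two criteria met; inactive = mean below 50 and not all replicates reaching 50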
Vif inh = HIV Vif inhibition | HEK293T cells, Vif self-association by quenched fluorescence, imaging, 24 h | inhibition, % at 7.49 µM | 340,000 tested, 0.35% active; in the data active = inhibition above about 50%, passing the limit was not always enough; inconclusive = no clear call, values can overlap the other calls; inactive = below about 31%
Ecoli rRNA inh = selective bacterial rRNA inhibition in E. coli; GFP signal change (wild-type ribosome), % (no concentration beside the values); E. coli WT GFP vs humanized-ribosome RFP mutants, fluorescence, 24 h; hits give low values; DMSO median 0, no signal -100; 350,000 tested, 1.6% active;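 active = significant combined selectivity score with lowered wild-type GFP, culture density cut under 30%, mutant RFP and density less affected; inactive = any of these conditions unmet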
FN deposition inh = fibronectin deposition inhibition; AH1F fibroblasts, Alexa488-fibronectin deposition fluorescence, overnight; inhibition, % at 12.6 µM; 350,000 tested, 0.086% active; AID 743247;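 active = mean inhibition across replicates of 30% or more, regardless of how many single replicates reach that level; inconclusive = mean under 30% yet at least half of replicates reach 30%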
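Assay system: AH1F fibroblast monolayer, labelled fibronectin deposition. Amount: 10000 cells per well. Also added: labelled fibronectin 24 nM. Compound: single-point pinned compound. Incubation: cell attachment 1 h, compound and FN exposure overnight. Detection: fluorescence after three HBSS washes, excitation 485 nm, emission 525 nm. Read-out: inhibition of fibronectin deposition signal.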
AID977621 = wild-type E. coli growth inhibition versus H69 humanized strain – H69 mutant RFP, wild-type GFP, cherry-pick, dose response; shares compounds with Ecoli rRNA inh; fluorescence, 24 h; activity change, negative = inhibition at 50 µM; 1,900 tested, under 10 active;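 active = Wild-type ribosome reporter drop at least double the humanized mutant ribosome reporter drop, growth loss under a set limit; inconclusive = no clear call, values can overlap the other calls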;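 note: wild-type GFP and H69 mutant RFP strains grown together 50/50 in each well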
AID977628 = E. coli growth inhibition, wild-type GFP versus h24 humanized RFP strain, dose response, h24 mutant RFP vs wild-type GFP, cherry-pick; shares compounds with Ecoli rRNA inh; 1,900 tested, under 10 active; E. coli WT GFP strain growth, fluorescence, 24 h; activity change, negative = inhibition at 50 µM;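 active = compound lowering the normal-ribosome reporter at least twice as much as the humanized-ribosome reporter, growth loss under a set limit; inconclusive = no clear call, values can overlap the other calls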;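 note: wild-type GFP and h24 humanized RFP strains co-cultured 1 to 1 per well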
Numbers stand for hits; - = inactive; ? = inconclusive; . = no result shown.

SMILES	miR122 inh	S100A4 inh HTS	Env fusion inh	Vif inh	Ecoli rRNA inh	FN deposition inh	AID977621	AID977628
COc1ccc2c3c([nH]c2c1)[C@@H](CO)N(CC1CCOCC1)CC31CN(CC2CCOCC2)C1	.	.	.	.	-	.	.	.
OC(c1ccccc1)(c1ccccc1)C1CCN(CCCOc2ccc(-c3ccncc3)cc2)CC1	.	-	-	.	-	-	.	.
CC(C)(C)c1ccc(S(=O)(=O)NCc2ccccn2)cc1	-	-	-	-	-	-	.	.
Cc1ccccc1SCC(=O)OCC(=O)Nc1sccc1C(N)=O	.	-	-	-	-29	-	-	-
O=C(Nc1ccc2c(c1)OCO2)N[C@H]1CC[C@H](CCNC(=O)C2CCOCC2)O[C@@H]1CO	.	-	-	.	-	-	.	.
C[C@H]1CN([C@@H](C)CO)C(=O)Cc2cc(NC(=O)CCCCCC(=O)Nc3ccccc3N)ccc2O[C@@H]1CN(C)C(=O)Nc1cccc2ccccc12	.	-	.	.	-	.	.	.
Cc1cccc(OCCC(=O)Nc2ccc(F)c(F)c2)c1	-	-	-	-	-41.3	-	-	.
Cc1ccc(S(=O)(=O)Nc2ccc3c(c2)C(=O)N([C@H](C)CO)C[C@@H](C)[C@H](CN(C)C(=O)C2CCCCC2)OCCCC[C@H](C)O3)cc1	-	-	-	.	-	-	.	.
Cc1ccc(OCC(O)CN2CCN(c3ccccn3)CC2)c(C)c1 (stereo not given)	.	-	-	-	-17.3	-	.	?
CC1CCC(C(C)C)C(OCC(O)CN2CCCC(C)C2)C1 (stereo not given)	.	-	-	-	-22.2	-	-	?
CCOc1ccccc1NC(=O)c1cc(SC)ccc1Cl	-	-	-	-	-29.6	-	-	-
CC(C)NC(=O)N(C)C[C@@H]1OCCCC[C@@H](C)Oc2ccc(NC(=O)C3CCCCC3)cc2C(=O)N([C@H](C)CO)C[C@@H]1C	-	-	-	.	-	-	.	.
O=C(Nc1ccc(Cl)cc1)N1C[C@H]2[C@@H](c3ccccc31)[C@@H](CO)N2C(=O)c1ccccn1	-	-	.	.	-23.2	.	-	.
CC(CCC(=O)O)C1CC[C@@]2(C)C3C(=O)CC4C(C)(C)C(O)CC[C@]4(C)C3C(=O)C[C@]12C (stereo not given in full)	-	-	-	?	-22	-	-	.
O=C1CCCN1c1ccc([N+](=O)[O-])cc1	-	-	.	.	-4.0	-	?	?
CN(CCOc1ccccc1)S(=O)(=O)c1ccccc1C#N	-	-	-	-	-22	-	-	-
O=c1[nH]c(C2CCCN(S(=O)(=O)c3ccccc3Cl)C2)nc2c1nnn2Cc1ccc2c(c1)OCCO2 (stereo not given)	-	-	-	-	-17.6	-	-	.
COc1cc(CCN(C(=O)c2cc3ccccc3[nH]2)C(c2ccccn2)c2nc3ccccc3[nH]2)cc(OC)c1 (stereo not given)	-	-	-	.	-26	-	-	-
Cc1ccccc1-c1cnc2c(c1)C(=O)N([C@H](C)CO)C[C@H](C)[C@@H](CN(C)C(=O)CC1CC1)O2	-	-	-	.	-	-	.	.
COc1cccc(N2C(=O)CC(NNC(=O)c3cccs3)C2=O)c1 (stereo not given)	-	-	-	-	-	-	.	.
COc1ccc(NC(=O)c2cccs2)cc1C(=O)N1CCN(c2ccccc2)CC1	-	-	-	-	-20.9	-	-	-
S=C(c1ccc(-c2ccc(Br)cc2)o1)N1CCCCC1	-	-	-	-	-	-	.	.
COc1cccc(-c2ccc(NC(=O)C3CCCN(Cc4cnn(C(C)C)c4)C3)cc2)c1 (stereo not given)	-	-	-	-	-24.2	-	.	-
COc1ccc(Br)cc1S(=O)(=O)NNC(=O)c1c(C)nc2ccccn12	-	-	-	-	-	-	.	.
CCOC(=O)C(C)(C)n1nnc(-c2ccc([N+](=O)[O-])cc2)n1	-	-	-	-	-23	-	-	?
SMILES	miR122 inh	S100A4 inh HTS	Env fusion inh	Vif inh	Ecoli rRNA inh	FN deposition inh	AID977621	AID977628
C[C@@H]1CCCCO[C@H](CN(C)C(=O)CCCN(C)C)[C@@H](C)CN([C@@H](C)CO)C(=O)c2cc(NC(=O)Nc3cccc4ccccc34)ccc2O1	-	-	-	.	-38.9	.	-	?
COc1ccc(NC(=O)Nc2ccc3c(c2)C(=O)N([C@@H](C)CO)C[C@@H](C)[C@H](CN(C)Cc2ccc4c(c2)OCO4)OCCCC[C@H](C)O3)cc1	-	-	-	.	-	.	.	.
COc1ccc2c3c([nH]c2c1)[C@H](CO)N(S(C)(=O)=O)CC31CCN(C(=O)Cc2cccnc2)CC1	.	-	.	.	-	.	.	.
COc1ccc(S(=O)(=O)N(C)C[C@@H]2OCCCC[C@H](C)Oc3ccc(NC(=O)Nc4ccc(F)cc4)cc3C(=O)N([C@@H](C)CO)C[C@@H]2C)cc1	-	-	-	.	-	-	.	.
CC(C)CN(C(=O)c1cc([N+](=O)[O-])cc([N+](=O)[O-])c1)C1CCS(=O)(=O)C1 (stereo not given)	-	-	.	-	-16.4	-	-	-
CNC[C@@H]1OCCCC[C@@H](C)Oc2ccc(NS(=O)(=O)c3cccs3)cc2C(=O)N([C@@H](C)CO)C[C@H]1C	-	-	-	.	-	.	.	.
C=C(C)Cn1c(=O)c2c(nc3n2CC(C)CN3Cc2ccccc2)n(C)c1=O (stereo not given)	-	-	-	-	-24	-	-	?
CC(C)(C)c1ccc(S(=O)(=O)NCc2ccc(C(=O)NCc3ccccn3)cc2)cc1	.	-	-	-	-26	-	-	-
COC(=O)c1nc(-c2ccc(C)cc2)[nH]c1C(C)(C)C	-	-	-	-	-20.7	-	-	-
O=C(NC1CCCC(C(F)(F)F)C1)c1ccc([N+](=O)[O-])o1 (stereo not given)	.	-	.	-	-23.7	-	.	?
COc1ccc2c3c(n(C)c2c1)[C@H](CO)N(C(C)=O)CC31CN(C(=O)Nc2ccccc2F)C1	.	-	.	.	-	.	.	.
COc1ccc(S(=O)(=O)N(C)C[C@@H]2Oc3ccc(NC(=O)Nc4ccc5c(c4)OCO5)cc3C(=O)N([C@@H](C)CO)C[C@@H]2C)cc1	-	-	-	.	-	-	.	.
CCn1c(COc2cccc(C)c2)nnc1SCC(=O)NC1CCCC1	-	-	-	-	-	-	.	.
C=CCn1c(SCc2n[nH]c(=S)n2-c2ccccc2)nnc1-c1ccccc1	-	-	-	-	-21.5	-	.	?
CNC[C@H]1OCCCC[C@@H](C)Oc2ccc(NC(=O)Nc3cccc4ccccc34)cc2C(=O)N([C@@H](C)CO)C[C@H]1C	-	-	-	.	-24.6	.	.	?
Cc1ccc(CCN2C(=O)c3ccccc3C2C(=O)NCc2cccnc2)cc1 (stereo not given)	-	-	-	-	-38	-	-	?

Compound activity deposited in PubChem BioAssay by Broad Institute.
